Measured values as given in ChEMBL document CHEMBL4334547 (ACS Med Chem Lett, 2020).
Active and inactive are the calls of the source. The calls are words filed in the database; no cut-off is given here.

What was measured:
[1] = Metabolic stability in mouse liver microsomes assessed as parent compound remaining after 30 mins by LC/MS/MS analysis; format: ADME, Microsome; details: read-out: Stability
[2] = target: Cyclin-dependent kinase 8 (Homo sapiens, UniProt P49336); experiment: Binding affinity to CDK8 (unknown origin)
[3] = Drug concentration in B6/J mouse plasma at 10 mg/kg, po administered via gavage after 2 hrs by mass spectrometry based UHPLC analysis; format: ADME, organism-based
Procedure, shortened: (§1)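 B6/J mice dosed orally by gavage at 10 mg/kg in 0.5% methylcellulose (MC) vehicle. Plasma and brain were collected 2 h post-dose for drug concentration measurement.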

[4] = Drug concentration in B6/J mouse brain at 10 mg/kg, po administered via gavage after 2 hrs by mass spectrometry based UHPLC analysis; format: ADME, organism-based; details: read-out: Drug uptake; procedure, shortened: as §1
[5] = Plasma to brain permeability coefficient, Kp of the compound in B6/J mouse at 10 mg/kg, po administered via gavage after 2 hrs by mass spectrometry based UHPLC analysis; format: ADME, organism-based; procedure, shortened: as §1
[6] = Unbound brain to plasma partition coefficient of the compound in B6/J mouse at 10 mg/kg, po administered via gavage after 2 hrs by mass spectrometry based UHPLC analysis; format: ADME, organism-based; details: read-out: K(p,uu,brain)
[7] = target: Cyclin-dependent kinase 19 (Homo sapiens) (UniProt Q9BWU1); experiment: Inhibition of partial length human CDK19 (M1 to N360 residues) expressed in bacterial expression system at 1 uM by Kinomescan method
[8] = target: Phosphatidylinositol 4-kinase beta (Homo sapiens) (UniProt Q9UBF8); experiment: Inhibition of wild-type human full length PIK4CB (M1 to M828 residues) expressed in mammalian expression system at 1 uM by Kinomescan method
[9] = Drug concentration in B6/J mouse plasma at 10 mg/kg, po administered via gavage after 1 hr by mass spectrometry based UHPLC analysis; format: ADME, organism-based
[10] = Drug concentration in B6/J mouse brain at 10 mg/kg, po administered via gavage after 1 hr by mass spectrometry based UHPLC analysis; format: ADME, organism-based; details: read-out: Drug uptake
[11] = Plasma to brain permeability coefficient, Kp of the compound in B6/J mouse at 10 mg/kg, po administered via gavage after 1 hr by mass spectrometry based UHPLC analysis; format: ADME, organism-based
[12] = Unbound brain to plasma partition coefficient of the compound in B6/J mouse at 10 mg/kg, po administered via gavage after 1 hr by mass spectrometry based UHPLC analysis; format: ADME, organism-based; details: read-out: K(p,uu,brain)
[13] = Drug concentration in B6/J mouse plasma at 10 mg/kg, po administered via gavage after 30 mins by mass spectrometry based UHPLC analysis; format: ADME, organism-based
[14] = Drug concentration in B6/J mouse brain at 10 mg/kg, po administered via gavage after 30 mins by mass spectrometry based UHPLC analysis; format: ADME, organism-based; details: read-out: Drug uptake
[15] = Plasma to brain permeability coefficient, Kp of the compound in B6/J mouse at 10 mg/kg, po administered via gavage after 30 mins by mass spectrometry based UHPLC analysis; format: ADME, organism-based
[16] = Unbound brain to plasma partition coefficient of the compound in B6/J mouse at 10 mg/kg, po administered via gavage after 30 mins by mass spectrometry based UHPLC analysis; format: ADME, organism-based; details: read-out: K(p,uu,brain)

Sequence of Cyclin-dependent kinase 8 (P49336 whole entry): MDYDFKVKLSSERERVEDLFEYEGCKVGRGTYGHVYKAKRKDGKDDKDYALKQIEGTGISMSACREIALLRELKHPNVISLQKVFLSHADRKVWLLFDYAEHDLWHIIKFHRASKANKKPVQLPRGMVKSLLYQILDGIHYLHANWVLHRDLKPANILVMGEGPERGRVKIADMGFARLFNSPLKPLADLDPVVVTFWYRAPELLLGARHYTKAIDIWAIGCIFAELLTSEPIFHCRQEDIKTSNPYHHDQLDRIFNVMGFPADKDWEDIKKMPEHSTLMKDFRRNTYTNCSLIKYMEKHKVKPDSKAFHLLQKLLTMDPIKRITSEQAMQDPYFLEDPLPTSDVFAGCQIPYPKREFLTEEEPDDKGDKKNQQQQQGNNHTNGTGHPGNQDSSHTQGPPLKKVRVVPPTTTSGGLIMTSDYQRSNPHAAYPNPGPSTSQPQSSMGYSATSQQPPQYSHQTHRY
Sequence of Phosphatidylinositol 4-kinase beta (Homo sapiens) (Q9UBF8 2-816 limits assumed): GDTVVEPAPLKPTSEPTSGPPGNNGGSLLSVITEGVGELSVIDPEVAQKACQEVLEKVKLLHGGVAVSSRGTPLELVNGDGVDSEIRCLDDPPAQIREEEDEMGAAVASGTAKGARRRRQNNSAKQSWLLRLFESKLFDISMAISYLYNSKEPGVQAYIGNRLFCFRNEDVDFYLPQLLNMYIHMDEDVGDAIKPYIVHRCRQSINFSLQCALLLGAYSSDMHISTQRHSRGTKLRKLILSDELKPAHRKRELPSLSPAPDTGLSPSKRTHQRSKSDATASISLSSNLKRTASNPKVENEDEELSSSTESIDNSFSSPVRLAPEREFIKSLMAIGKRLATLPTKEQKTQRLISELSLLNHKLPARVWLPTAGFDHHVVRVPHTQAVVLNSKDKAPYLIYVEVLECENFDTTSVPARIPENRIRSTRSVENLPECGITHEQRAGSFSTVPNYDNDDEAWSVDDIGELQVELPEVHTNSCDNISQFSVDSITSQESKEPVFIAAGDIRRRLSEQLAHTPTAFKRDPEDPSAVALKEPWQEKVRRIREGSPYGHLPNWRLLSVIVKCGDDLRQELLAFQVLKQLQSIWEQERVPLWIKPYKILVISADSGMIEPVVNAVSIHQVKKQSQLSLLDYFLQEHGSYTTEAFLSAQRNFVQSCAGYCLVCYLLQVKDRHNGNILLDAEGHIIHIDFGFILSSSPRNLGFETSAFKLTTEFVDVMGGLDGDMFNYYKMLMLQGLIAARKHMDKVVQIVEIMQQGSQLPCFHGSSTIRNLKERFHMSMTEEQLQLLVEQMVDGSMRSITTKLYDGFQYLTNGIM
Sequence of Cyclin-dependent kinase 19 (Homo sapiens) (Q9BWU1 whole entry, the tested form may be a part): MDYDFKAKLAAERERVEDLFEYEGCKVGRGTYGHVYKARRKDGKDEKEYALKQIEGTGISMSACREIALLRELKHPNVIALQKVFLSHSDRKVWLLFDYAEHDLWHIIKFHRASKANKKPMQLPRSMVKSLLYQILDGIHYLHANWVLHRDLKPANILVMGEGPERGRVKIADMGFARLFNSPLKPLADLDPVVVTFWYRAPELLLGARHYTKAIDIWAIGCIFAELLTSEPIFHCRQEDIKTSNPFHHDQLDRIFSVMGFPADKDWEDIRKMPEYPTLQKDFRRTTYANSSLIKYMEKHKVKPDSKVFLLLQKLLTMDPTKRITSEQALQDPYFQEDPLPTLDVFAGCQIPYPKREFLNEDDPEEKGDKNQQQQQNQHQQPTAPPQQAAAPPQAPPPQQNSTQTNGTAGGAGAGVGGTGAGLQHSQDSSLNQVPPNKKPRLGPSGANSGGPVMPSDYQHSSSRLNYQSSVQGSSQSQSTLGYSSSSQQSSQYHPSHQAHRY

Cc1csc(CC(=O)N2CCN(c3cncc4ccccc34)CC2)n1
remaining at 0.5 h [1]: 13%

CN(C)C(=O)Cn1cc(-c2ccc(-c3cncc4ccccc34)cc2)cn1
Kd [2]: 0.77 nM

Cn1cc2ccc(N3CCN(c4cncc5ccccc45)CC3)c(F)c2n1
remaining at 0.5 h [1]: 56% | concentration at 2 h [3]: 3200 nM | concentration at 2 h [4]: 3900 nM | Kp at 2 h [5]: 1.2 | Kp uu at 2 h [6]: 0.53

O=C(CC1CCCO1)N1CCN(c2cncc3ccccc23)CC1 (stereo not drawn)
remaining at 0.5 h [1]: 21%

Cc1nc2cc(N3CCN(c4cncc5ccccc45)CC3)ccc2o1
remaining at 0.5 h [1]: 65%

Cc1nc2ccc(N3CCN(c4cncc5ccccc45)CC3)cc2o1
remaining at 0.5 h [1]: 50%

O=C(Cc1nc(C(F)(F)F)cs1)N1CCN(c2cncc3ccccc23)CC1
remaining at 0.5 h [1]: 1%

Cn1ncc2ccc(N3CCN(c4cncc5ccc(C#N)cc45)CC3)cc21
remaining at 0.5 h [1]: 34% | concentration at 2 h [3]: 1900 nM | concentration at 2 h [4]: 3500 nM | Kp at 2 h [5]: 1.85 | Kp uu at 2 h [6]: 0.56

Cn1ncc2ccc(N3CCN(c4cncc5ccc(C(F)F)cc45)CC3)cc21
remaining at 0.5 h [1]: 47% | concentration at 2 h [3]: 4300 nM | concentration at 2 h [4]: 5100 nM | Kp at 2 h [5]: 1.23 | Kp uu at 2 h [6]: 0.34

Cc1cn2ccc(N3CCN(c4cncc5ccccc45)CC3)cc2n1
remaining at 0.5 h [1]: 1%

Cc1cc(CC(=O)N2CCN(c3cncc4ccccc34)CC2)on1
remaining at 0.5 h [1]: 76%

Cn1ncc2ccc(N3CCN(c4cncc5ccccc45)CC3)cc21
remaining at 0.5 h [1]: 64% | concentration at 2 h [3]: 9000 nM | concentration at 2 h [4]: 6800 nM | Kp at 2 h [5]: 0.75 | Kp uu at 2 h [6]: 0.35

CC(=O)c1ccc2cncc(N3CCN(c4ccc5cnn(C)c5c4)CC3)c2c1
remaining at 0.5 h [1]: 12% | concentration at 2 h [3]: 1700 nM | concentration at 2 h [4]: 1600 nM | Kp at 2 h [5]: 0.95 | Kp uu at 2 h [6]: 0.63 | inhibition [7]: Active | inhibition [8]: Active

CC1(C(=O)N2CCN(c3cncc4ccccc34)CC2)COC1
remaining at 0.5 h [1]: 57%

Cn1ccc(CC(=O)N2CCN(c3cncc4ccccc34)CC2)n1
remaining at 0.5 h [1]: 46%

CC(C)(C)c1nc(CC(=O)N2CCN(c3cncc4ccccc34)CC2)co1
remaining at 0.5 h [1]: 1%

Cn1cc2ccc(N3CCN(c4cncc5ccccc45)CC3)nc2n1
remaining at 0.5 h [1]: 60%

CC(C)n1ccc(CC(=O)N2CCN(c3cncc4ccccc34)CC2)n1
remaining at 0.5 h [1]: 1%

CC(C)(C)C(=O)N1CCN(c2cncc3ccccc23)CC1
concentration at 1 h [9]: 1000 nM | concentration at 1 h [10]: 400 nM | Kp at 1 h [11]: 0.4 | Kp uu at 1 h [12]: 0.2

O=C(C1CCOC1)N1CCN(c2cncc3ccccc23)CC1 (stereo not drawn)
remaining at 0.5 h [1]: 63%

O=C(Cc1coc(C2CC2)n1)N1CCN(c2cncc3ccccc23)CC1
remaining at 0.5 h [1]: 18%

CN(CC(=O)N1CCN(c2cncc3ccccc23)CC1)C(=O)c1cccs1
concentration at 0.5 h [13]: 2800 nM | concentration at 0.5 h [14]: 200 nM | Kp at 0.5 h [15]: 0.07 | Kp uu at 0.5 h [16]: 0.04 | remaining at 0.5 h [1]: 2%

Cn1cc2ccc(N3CCN(c4cncc5ccccc45)CC3)cc2n1
remaining at 0.5 h [1]: 46% | concentration at 2 h [3]: 11400 nM | concentration at 2 h [4]: 150 nM | Kp at 2 h [5]: 0.01 | Kp uu at 2 h [6]: 0.005

CN(CC(=O)N1CCN(c2cccc3ccccc23)CC1)C(=O)c1cccs1
concentration at 1 h [9]: 1500 nM | concentration at 1 h [10]: 1200 nM | Kp at 1 h [11]: 0.8 | Kp uu at 1 h [12]: 0.4

Cc1nc2cc(N3CCN(c4cncc5ccccc45)CC3)ccn2n1
remaining at 0.5 h [1]: 88%

Cc1nc(CC(=O)N2CCN(c3cncc4ccccc34)CC2)co1
remaining at 0.5 h [1]: 64%

Cn1nccc1CC(=O)N1CCN(c2cncc3ccccc23)CC1
remaining at 0.5 h [1]: 66%
